High-throughput results: PubChem, Broad Institute
Sampled rows, rich in hits. Any-hit rate of the full collection: about 5.8%.
Pf Dd2 inh – inhibitors of Plasmodium falciparum Dd2 growth; P. falciparum Dd2 growth, SYBR Green, 72 h; hits give low values; hit rate 2.3% among 94,000; activity change, % at 10 µM; in the data active = activity change below about -80%; inconclusive = no clear call, values can overlap the other calls
IDH1 R132H inh – blocks human IDH1 R132H reductase activity. O75874. hit rate 0.18% among 70,000. AID 624101. inhibition, % at 10 µM. diaphorase/resazurin fluorescence, 60 min; in the data active = inhibition above about 34%; inconclusive = no clear call, values can overlap the other calls; inactive = below about 11%
Target sequence (O75874 whole entry R132H): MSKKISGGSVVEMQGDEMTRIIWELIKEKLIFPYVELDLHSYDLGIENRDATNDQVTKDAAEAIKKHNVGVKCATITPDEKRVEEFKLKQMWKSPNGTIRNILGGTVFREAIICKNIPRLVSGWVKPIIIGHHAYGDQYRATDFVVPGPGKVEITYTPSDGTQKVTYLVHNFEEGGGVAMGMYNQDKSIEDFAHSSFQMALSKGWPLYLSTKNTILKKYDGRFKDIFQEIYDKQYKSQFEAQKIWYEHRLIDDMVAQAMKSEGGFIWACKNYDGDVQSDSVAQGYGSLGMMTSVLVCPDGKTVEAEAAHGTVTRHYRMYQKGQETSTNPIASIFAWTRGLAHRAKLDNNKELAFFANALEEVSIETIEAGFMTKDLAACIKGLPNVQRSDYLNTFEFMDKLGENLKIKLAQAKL
KDM4C inh – blocks human GASC-1 (KDM4C) demethylase activity; AID 720574; hit rate 0.15% among 96,000; GST-KDM4C 2-372, H3K9me3 peptide, LANCE TR-FRET; Q9H3R0; inhibition, % at 12.5 µM;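 active = mean replicate inhibition above about 25%, with at least 55% of replicates also reaching it, limit read from the data, passing the limit was not always enough; inconclusive = only one of those two conditions met; inactive = neither condition met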
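Assay system: GST-GASC-1 enzyme fragment 2-372 | Amount: 10 nM enzyme | Medium: HEPES buffer, pH 7.5, plus ascorbate | Reagent: H3K9me3 peptide substrate, Fe(II), 2-oxoglutarate | Doses: Single-point compound screen | Incubation: 30 min demethylation and 1 h detection at room temperature | Measured by: LANCE TR-FRET, excitation 340 nm, emissions 618 and 671 nm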
T cruzi growth-1 – T. cruzi proliferation inhibition; hit rate 5.9% among 77,000; inhibition, % at 8.34 µM; T. cruzi beta-gal in NIH3T3, GalScreen luminescence, 90 h; AID 624255;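 active = mean inhibition above about 93%, with at least 55% of replicates each passing it, limit read from the data, passing the limit was not always enough; inconclusive = only one of those two conditions holds; inactive = neither condition holds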
T cruzi growth-2 – inhibitors of T. cruzi proliferation | shares compounds with T cruzi growth-1 | T. cruzi beta-gal in NIH3T3, GalScreen luminescence, 90 h | inhibition, % at 8.35 µM | hit rate 72% among 5,600 | AID 651739;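 active = mean replicate inhibition above about 95% and at least 55% of replicates individually reaching it, limit read from the data; inconclusive = only one of the two criteria is met; inactive = neither criterion is met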
T cruzi growth-3 – inhibitors of T. cruzi proliferation; hit rate 21% among 5,600; T. cruzi beta-gal in NIH3T3, GalScreen luminescence, 90 h; inhibition, % at 2.09 µM; shares compounds with T cruzi growth-1;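 active = mean inhibition above about 95%, with at least 55% of replicates also reaching it, limit read from the data; inconclusive = meets just one of the two conditions; inactive = meets neither condition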
3T3 cytotox – cytotoxicity in mouse NIH/3T3 fibroblasts. hit rate 14% among 5,600. NIH/3T3 viability, CellTiter-Glo ATP luminescence, 90 h. cytotoxicity (signal decrease), % at 8.35 µM. AID 651742. shares compounds with T cruzi growth-1;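 active = mean signal decrease across replicates above about 35% based on untreated-well scatter, with enough replicates individually passing, limit read from the data; inconclusive = no rule stated though some were filed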
3T3 cytotox 2 – NIH/3T3 (mouse) viability loss; shares compounds with T cruzi growth-1; NIH/3T3 viability, CellTiter-Glo ATP luminescence, 90 h; inhibition, % at 24.9 µM; hit rate 56% among 5,600; AID 651744;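 active = mean loss of cell viability signal at or above a set limit, and enough replicates individually reaching it; inconclusive = meets only the mean limit or only the replicate share; inactive = meets neither condition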
A number is an active result; 0 = inactive; ? = inconclusive; - = no result shown.

SMILES	Pf Dd2 inh	IDH1 R132H inh	KDM4C inh	T cruzi growth-1	T cruzi growth-2	T cruzi growth-3	3T3 cytotox	3T3 cytotox 2
CC(=O)N1CCCCN2[C@H](C1)[C@@H](c1ccc(-c3ccc(C)cc3)cc1)[C@@H]2CO	0	-	0	111	0	0	0	0
C[C@@H]1CN([C@H](C)CO)C(=O)c2cc(NC(=O)Cc3ccccc3)ccc2O[C@@H]1CN(C)Cc1ccc(Cl)c(Cl)c1	0	0	0	109	109	0	0	93
CCCC#Cc1ccc([C@H]2[C@H](C#N)N(S(=O)(=O)c3cccc(F)c3)[C@H]2CO)cc1	0	-	0	98	103	105	0	59
C[C@H](CO)N1C[C@H](C)[C@H](CN(C)Cc2ccccc2)Oc2cc(C3=CCCCC3)ccc2S1(=O)=O	0	0	0	?	100.4	0	0	102.6
CCC(=O)N1CC2(CCN(Cc3cncnc3)CC2)c2c([nH]c3cc(OC)ccc23)[C@@H]1CO	0	-	0	-	-	-	-	-
C[C@H]1CN([C@@H](C)CO)S(=O)(=O)c2ccc(C#CCN(C)C)cc2O[C@H]1CN(C)C(=O)C1CC1	0	-	0	0	-	-	-	-
C[C@H](CO)N1C[C@H](C)[C@@H](CN(C)S(=O)(=O)c2cccs2)Oc2ccc(NC(=O)Cc3ccccc3)cc2CC1=O	0	0	0	0	-	-	-	-
C[C@@H]1CN([C@H](C)CO)C(=O)Cc2cc(NC(=O)Nc3cccc4ccccc34)ccc2O[C@H]1CN(C)Cc1ccc(Oc2ccccc2)cc1	0	0	0	96	107	0	0	0
CCCC#Cc1ccc2c(c1)O[C@H](CN(C)C(=O)CC1CC1)[C@@H](C)CN([C@H](C)CO)S2(=O)=O	0	0	0	101	108	0	0	0
COc1ccc(NC(=S)Nc2cnn(C)c2C(N)=O)c(OC)c1	-	0	-	-	-	-	-	-
C[C@@H]1CN([C@H](C)CO)S(=O)(=O)c2ccc(C#CCN(C)C)cc2O[C@H]1CN(C)C(=O)C1CCC1	0	0	0	100	?	100	0	0
COC(=O)[C@@H]1[C@@H](CO)[C@@H]2Cn3c(ccc(C4=CCCCC4)c3=O)[C@@H]2N1CCC(F)(F)F	-	-	0	0	-	-	-	-
COc1ccc(S(=O)(=O)N(C)C[C@H]2OCCCC[C@H](C)Oc3ccc(NS(=O)(=O)c4ccc(C)cc4)cc3C(=O)N([C@H](C)CO)C[C@H]2C)cc1	-83	-	0	?	107	0	0	0
C[C@H](CO)N1C[C@H](C)[C@@H](CN(C)S(=O)(=O)c2ccc(C#N)cc2)OCc2ccccc2-c2ccccc2C1=O	0	0	0	0	-	-	-	-
Nc1ncnc(Sc2nc3ccccc3s2)c1[N+](=O)[O-]	-	0	-	-	-	-	-	-
C[C@@H]1CN([C@@H](C)CO)C(=O)CCCn2cc(nn2)CO[C@@H]1CN(C)S(=O)(=O)c1ccc(F)cc1	0	0	0	0	-	-	-	-
Cc1ccccc1-c1ccc2c(c1)O[C@H](CN(C)C(=O)Nc1ccccc1)[C@@H](C)CN([C@H](C)CO)S2(=O)=O	0	0	0	?	0	0	0	28
C[C@H](CO)N1C[C@H](C)[C@@H](CN(C)Cc2ccc(Oc3ccccc3)cc2)Oc2ncc(-c3ccncc3)cc2C1=O	0	0	0	109	111	0	0	105
C[C@H]1CN([C@@H](C)CO)S(=O)(=O)c2ccc(-c3ccccc3)cc2O[C@H]1CN(C)S(=O)(=O)c1ccccc1F	0	0	0	119	103	103	0	46
COc1ccccc1C#Cc1ccc([C@H]2[C@H]3CN(C(=O)C4CCCC4)CCCCN3[C@H]2CO)cc1	0	-	-	114.3	0	0	0	53.8
O=C(Cc1ccccc1)N1CC[C@H]2[C@H](CO)Nc3ccc(C#Cc4cccc(F)c4)cc3[C@H]21	0	-	0	-	-	-	-	-
CC(=O)c1cccc(NC(=O)CNS(=O)(=O)c2ccc(Cl)cc2)c1	-	0	-	-	-	-	-	-
C[C@H]1CN([C@@H](C)CO)C(=O)Cc2cc(NC(=O)Nc3ccccc3)ccc2O[C@H]1CN(C)Cc1ccc(Oc2ccccc2)cc1	0	0	0	0	-	-	-	-
Cc1ccc(S(=O)(=O)N(C)C[C@@H]2Oc3cc(C#CC4CCCC4)ccc3S(=O)(=O)N([C@H](C)CO)C[C@@H]2C)cc1	0	0	0	125	0	103	0	0
C[C@@H]1CN([C@@H](C)CO)C(=O)c2cc(NS(=O)(=O)c3ccc(Cl)cc3)ccc2O[C@@H](C)CCCCO[C@@H]1CN(C)C(=O)Nc1ccccc1	0	0	0	100.2	97.9	0	0	24.2
SMILES	Pf Dd2 inh	IDH1 R132H inh	KDM4C inh	T cruzi growth-1	T cruzi growth-2	T cruzi growth-3	3T3 cytotox	3T3 cytotox 2
CO[C@@H]1CN(C)C(=O)c2ccc(NC(=O)C3CC3)cc2OC[C@H](C)N(C(=O)CN(C)C)C[C@H]1C	-	0	0	-	-	-	-	-
CC(C)C#Cc1ccc([C@@H]2[C@@H](CO)N(C(=O)c3ccccn3)[C@H]2C#N)cc1	0	-	0	0	-	-	-	-
Cc1cccc(S(=O)(=O)N2CCCCN3[C@@H](CO)[C@H](c4ccc(-c5ccccc5)cc4)[C@@H]3C2)c1	0	-	-	0	-	-	-	-
O=C(C[C@H]1CC[C@@H]2[C@H](COC[C@@H](O)CN2C(=O)c2ccncc2)O1)NC1CCC1	0	-	0	96.7	0	0	0	0
CC(C)CC#Cc1ccc2c(c1)O[C@@H](CN(C)C(=O)c1ccncc1)[C@@H](C)CN([C@@H](C)CO)S2(=O)=O	0	0	0	107.1	?	0	0	62.4
COc1ccccc1NC(=O)Nc1ccc2c(c1)C(=O)N(C)C[C@H](OC)[C@H](C)CN(C)[C@@H](C)CO2	0	0	0	0	-	-	-	-
CC(C)CC#Cc1ccc2c(c1)O[C@H](CN(C)C(=O)Cc1ccccc1)[C@@H](C)CN([C@H](C)CO)S2(=O)=O	0	0	0	125	98	?	0	105
COc1ccc(S(=O)(=O)N(C)C[C@H]2OCCCC[C@H](C)Oc3ccc(N(C)C)cc3C(=O)N([C@H](C)CO)C[C@H]2C)cc1	0	-	0	0	-	-	-	-
COc1ccc(NC(=O)Nc2ccc3c(c2)CC(=O)N([C@H](C)CO)C[C@H](C)[C@@H](CN(C)C(=O)NC2CCCCC2)O3)cc1	0	0	0	0	-	-	-	-
O=C(Cc1ccccc1)N1CC[C@H]2[C@H](CO)Nc3ccc(-c4ccccc4)cc3[C@H]21	0	-	0	?	104.8	0	0	0
O=C(C[C@@H]1CC[C@@H]2[C@H](COC[C@H](O)CN2C(=O)c2ccncc2)O1)NC1CCC1	0	-	0	107.9	0	0	0	0
Cn1cnc(S(=O)(=O)N2C[C@H](O)COC[C@H]3O[C@H](CC(=O)NCc4ccc(F)cc4)CC[C@@H]32)c1	0	-	0	0	-	-	-	-
